Laboratory results as given in ChEMBL document CHEMBL1828559, “Synthesis and characterization of high-affinity 4,4-difluoro-4-bora-3a,4a-diaza-s-indacene-labeled fluorescent ligands for human β-adrenoceptors” (J Med Chem, 2011).
The source made the active and inactive calls. No cut-off for these calls is given here.

Legend:
[1] = target: T1, Beta-2 adrenergic receptor (Homo sapiens, UniProt P07550); assay: Displacement of [3H]-CGP 12177 from human beta-2 adrenergic receptor expressed in CHOK1 cells; assay type: cell-based, CHO-K1
Target sequence in this assay (P07550 whole entry): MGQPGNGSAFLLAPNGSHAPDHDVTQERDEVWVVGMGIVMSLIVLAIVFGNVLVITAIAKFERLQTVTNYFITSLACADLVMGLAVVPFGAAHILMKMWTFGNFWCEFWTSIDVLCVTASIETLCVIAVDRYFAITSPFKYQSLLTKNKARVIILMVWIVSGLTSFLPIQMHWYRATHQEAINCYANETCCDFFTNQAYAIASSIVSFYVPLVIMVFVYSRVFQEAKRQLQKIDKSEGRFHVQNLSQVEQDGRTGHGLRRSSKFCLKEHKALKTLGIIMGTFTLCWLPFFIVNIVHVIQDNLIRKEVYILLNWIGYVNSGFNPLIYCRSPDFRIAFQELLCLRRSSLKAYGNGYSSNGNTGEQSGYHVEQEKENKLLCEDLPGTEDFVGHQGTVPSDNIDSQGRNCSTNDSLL

[2] = target: T2, Beta-3 adrenergic receptor (Homo sapiens, UniProt P13945); assay: Displacement of [3H]-CGP 12177 from human beta-3 adrenergic receptor expressed in CHOK1 cells; assay type: cell-based, CHO-K1
Target sequence in this assay (P13945 whole entry): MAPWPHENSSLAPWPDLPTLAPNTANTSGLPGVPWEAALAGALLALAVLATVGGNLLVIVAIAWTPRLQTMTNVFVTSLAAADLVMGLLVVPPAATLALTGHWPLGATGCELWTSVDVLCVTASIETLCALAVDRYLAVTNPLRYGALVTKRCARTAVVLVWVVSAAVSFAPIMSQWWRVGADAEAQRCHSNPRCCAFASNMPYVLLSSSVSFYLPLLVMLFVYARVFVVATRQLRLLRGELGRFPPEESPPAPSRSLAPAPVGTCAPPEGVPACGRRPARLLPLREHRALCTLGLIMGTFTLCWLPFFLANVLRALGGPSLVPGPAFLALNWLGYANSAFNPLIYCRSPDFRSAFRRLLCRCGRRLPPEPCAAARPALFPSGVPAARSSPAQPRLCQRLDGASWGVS

[3] = target: T3, Beta-1 adrenergic receptor (Homo sapiens, UniProt P08588); assay: Antagonist activity at human beta-1 adrenergic receptor site 1 expressed in cimeterol-stimulated CHO-K1 cells assessed as CRE-SPAP level by […]; assay type: functional, cell-based
T3 sequence (P08588 whole entry): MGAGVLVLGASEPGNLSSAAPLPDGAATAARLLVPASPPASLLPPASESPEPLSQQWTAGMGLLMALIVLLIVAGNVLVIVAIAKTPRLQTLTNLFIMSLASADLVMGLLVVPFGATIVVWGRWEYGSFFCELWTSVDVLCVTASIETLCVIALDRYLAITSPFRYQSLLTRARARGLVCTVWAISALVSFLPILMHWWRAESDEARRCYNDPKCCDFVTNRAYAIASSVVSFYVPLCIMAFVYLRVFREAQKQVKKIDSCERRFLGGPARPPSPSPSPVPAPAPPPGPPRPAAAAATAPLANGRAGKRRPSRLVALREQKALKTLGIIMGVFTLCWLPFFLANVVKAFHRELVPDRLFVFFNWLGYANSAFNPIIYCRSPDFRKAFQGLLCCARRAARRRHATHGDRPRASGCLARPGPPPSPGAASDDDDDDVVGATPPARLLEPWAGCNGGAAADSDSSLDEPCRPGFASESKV

[4] = target: T1, Beta-2 adrenergic receptor; assay: Antagonist activity at human beta-2 adrenergic receptor expressed in salbutamol-stimulated CHO-K1 cells assessed as CRE-SPAP level by […]; assay type: functional, cell-based
Target sequence in this assay (P07550 whole entry): as the sequence (P07550 whole entry) above

[5] = target: T2, Beta-3 adrenergic receptor; assay: Antagonist activity at human beta-3 adrenergic receptor expressed in fenoterol-stimulated CHOK1 cells assessed as CRE-SPAP level by […]; assay type: functional, cell-based, CHO-K1
In short: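 CHO-K1 cells stably co-expressing human β3-AR (790 fmol/mg protein) and a six-CRE SPAP reporter, grown to confluence. Fenoterol was the stimulating agonist. SPAP secreted into the medium was measured 5–6 h after agonist addition. Fixed antagonist concentrations of 10, 100 or 1000 nM were used. The Stephenson partial-agonist method was used where partial agonism occurred.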
Target sequence in this assay (P13945 whole entry): as the sequence (P13945 whole entry) above

[6] = target: T3, Beta-1 adrenergic receptor; assay: biochemical
[7] = target: T3, Beta-1 adrenergic receptor; assay: Antagonist activity at human beta-1 adrenergic receptor site 2 expressed in CGP 12177-stimulated CHO-K1 cells assessed as CRE-SPAP level by […]
[8] = target: T1, Beta-2 adrenergic receptor; assay: Binding affinity to human beta-2 adrenergic receptor expressed in CHOK1 cells at 3 nM after 18 hrs by confocal imaging; assay type: cell-based; conditions: CHO-K1
In short: (§1)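 Live confocal imaging at room temperature in HEPES-buffered saline. CHO-K1 cells expressing human β2-AR were grown at least 18 h to 80–100% confluence. Where used, antagonists (ICI 118551 1–100 nM; CGP 20712A) were preincubated for 30 min, then 3 nM fluorescent ligand was added for 10 min. Imaging was done in its continued presence, with 633 nm excitation and emission through a 650 nm long-pass filter. Control CHO-K1 cells lacked the receptor.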
Target sequence in this assay (P07550 whole entry, looked up): as the sequence (P07550 whole entry) above

[9] = target: T1, Beta-2 adrenergic receptor; assay: Binding affinity to human beta-2 adrenergic receptor expressed in CHOK1 cells at 3 nM preincubated with 1 to 100 nM beta-2 adrenergic receptor antagonist ICI 118551 for 30 mins measured after 18 hrs by confocal imaging; assay type: cell-based; conditions: CHO-K1; in short: as §1
Target sequence in this assay (P07550 whole entry, looked up): as the sequence (P07550 whole entry) above

[10] = target: T1, Beta-2 adrenergic receptor; assay: Binding affinity to human beta-2 adrenergic receptor expressed in CHOK1 cells at 3 nM preincubated with > 10 uM beta-1 adrenergic receptor antagonist CGP 20712A for 30 mins measured after 18 hrs by confocal imaging; assay type: cell-based; conditions: CHO-K1; in short: as §1
Target sequence in this assay (P07550 whole entry, looked up): as the sequence (P07550 whole entry) above

[11] = target: T2, Beta-3 adrenergic receptor; assay: Partial agonist activity at human beta-3 adrenergic receptor expressed in CHOK1 cells assessed as CRE-SPAP production at 1 uM by […] relative to 10 uM isoprenaline; assay type: functional, cell-based; conditions: CHO-K1
In short: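 CHO-K1 cells co-expressing human β3-AR and a CRE-SPAP reporter. SPAP secretion was measured 5–6 h after ligand addition. The response to 1 μM ligand alone is expressed as a percentage of the response to 10 μM isoprenaline within the same experiment. Values are mean ± SE of n separate experiments.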
Target sequence in this assay (P13945 whole entry, looked up): as the sequence (P13945 whole entry) above

O=C(CCCCCNC(=O)COc1ccc(/C=C/c2ccc3n2[B-](F)(F)[N+]2=C(c4cccs4)C=CC2=C3)cc1)NCCNC[C@H](O)COc1cccc2ccccc12
Kd [1]: 1.38 nM | Kd [2]: 44.7 nM | Kd [3]: 8.32 nM | Kd [4]: 0.427 nM | Kd [5]: 26.3 nM | Kd [6]: 36.3 nM | Kd [7]: 91.2 nM

O=C(CCCCCNC(=O)COc1ccc(/C=C/c2ccc3n2[B-](F)(F)[N+]2=C(c4cccs4)C=CC2=C3)cc1)NCCCCNC[C@H](O)COc1cccc2ccccc12
Kd [1]: 0.724 nM | Kd [2]: 123 nM | Kd [3]: 13.5 nM | Kd [4]: 0.275 nM | Kd [5]: 151 nM | Kd [6]: 33.1 nM | Kd [7]: 182 nM

O=C(CCCCCNC(=O)COc1ccc(/C=C/c2ccc3n2[B-](F)(F)[N+]2=C(c4cccs4)C=CC2=C3)cc1)NCCCCCCCCNC[C@H](O)COc1cccc2ccccc12
Kd [1]: 7.08 nM | Kd [2]: 67.6 nM | Kd [3]: 52.5 nM | Kd [4]: 1.74 nM | Kd [5]: 141 nM | Kd [6]: 186 nM | Kd [7]: 794 nM

O=C(CCCCCNC(=O)COc1ccc(/C=C/c2ccc3n2[B-](F)(F)[N+]2=C(c4cccs4)C=CC2=C3)cc1)NCCOCCOCCNC[C@H](O)COc1cccc2ccccc12
Kd [1]: 0.617 nM | Kd [2]: 81.3 nM | Kd [3]: 3.47 nM | Kd [4]: 0.295 nM | Kd [5]: 107 nM | Activity [8]: inactive | Activity [9]: inactive | Activity [10]: inactive | Kd [6]: 17.4 nM | Kd [7]: 67.6 nM

C=CCc1ccccc1OC[C@@H](O)CNCCNC(=O)CCCCCNC(=O)COc1ccc(/C=C/c2ccc3n2[B-](F)(F)[N+]2=C(c4cccs4)C=CC2=C3)cc1
Kd [1]: 2.88 nM | Kd [2]: 69.2 nM | Kd [3]: 46.8 nM | Kd [4]: 1.82 nM | Kd [5]: 41.7 nM | Activity [11]: 56.6% | Kd [6]: 91.2 nM | Kd [7]: 74.1 nM

C=CCc1ccccc1OC[C@@H](O)CNCCOCCOCCNC(=O)CCCCCNC(=O)COc1ccc(/C=C/c2ccc3n2[B-](F)(F)[N+]2=C(c4cccs4)C=CC2=C3)cc1
Kd [1]: 0.933 nM | Kd [2]: 100 nM | Kd [3]: 7.59 nM | Kd [4]: 0.427 nM | Kd [5]: 61.7 nM | Activity [11]: 63.5% | Kd [6]: 22.4 nM | Kd [7]: 41.7 nM

C=CCc1ccccc1OCC(O)CNC(C)C (stereo not drawn)
Activity [11]: 62.4%

CC(C)NCC(O)COc1cccc2[nH]ccc12 (stereo not drawn)
Activity [11]: 85.2%

O=C(CCCCCNC(=O)COc1ccc(/C=C/c2ccc3n2[B-](F)(F)[N+]2=C(c4cccs4)C=CC2=C3)cc1)NCCNCC(O)COc1cccc2ccccc12 (racemic)
Kd [1]: 2.75 nM | Kd [2]: 93.3 nM | Kd [3]: 75.9 nM | Kd [4]: 2.57 nM | Kd [5]: 63.1 nM | Kd [6]: 89.1 nM | Kd [7]: 355 nM

O=C(CCCCCNC(=O)COc1ccc(/C=C/c2ccc3n2[B-](F)(F)[N+]2=C(c4cccs4)C=CC2=C3)cc1)NCCCCNCC(O)COc1cccc2ccccc12 (racemic)
Kd [1]: 1.35 nM | Kd [2]: 105 nM | Kd [3]: 30.9 nM | Kd [4]: 0.741 nM | Kd [5]: 79.4 nM | Kd [6]: 56.2 nM | Kd [7]: 240 nM

O=C(CCCCCNC(=O)COc1ccc(/C=C/c2ccc3n2[B-](F)(F)[N+]2=C(c4cccs4)C=CC2=C3)cc1)NCCCCCCCCNCC(O)COc1cccc2ccccc12 (racemic)
Kd [1]: 5.75 nM | Kd [2]: 77.6 nM | Kd [3]: 219 nM | Kd [4]: 2.51 nM | Kd [5]: 115 nM | Kd [7]: < 1000 nM

O=C(CCCCCNC(=O)COc1ccc(/C=C/c2ccc3n2[B-](F)(F)[N+]2=C(c4cccs4)C=CC2=C3)cc1)NCCOCCOCCNCC(O)COc1cccc2ccccc12 (racemic)
Kd [1]: 3.31 nM | Kd [2]: 295 nM | Kd [3]: 41.7 nM | Kd [4]: 0.437 nM | Kd [5]: 57.5 nM | Kd [6]: 72.4 nM | Kd [7]: 112 nM

C=CCc1ccccc1OCC(O)CNCCNC(=O)CCCCCNC(=O)COc1ccc(/C=C/c2ccc3n2[B-](F)(F)[N+]2=C(c4cccs4)C=CC2=C3)cc1 (racemic)
Kd [1]: 2.34 nM | Kd [2]: 46.8 nM | Kd [3]: 43.7 nM | Kd [4]: 1.58 nM | Kd [5]: 23.4 nM | Activity [11]: 60.6% | Kd [6]: 55 nM | Kd [7]: 120 nM

C=CCc1ccccc1OCC(O)CNCCOCCOCCNC(=O)CCCCCNC(=O)COc1ccc(/C=C/c2ccc3n2[B-](F)(F)[N+]2=C(c4cccs4)C=CC2=C3)cc1 (racemic)
Kd [1]: 1.23 nM | Kd [2]: 81.3 nM | Kd [3]: 17.4 nM | Kd [4]: 0.617 nM | Kd [5]: 57.5 nM | Activity [11]: 49.6% | Kd [6]: 31.6 nM | Kd [7]: 77.6 nM

O=C(CCCCCNC(=O)COc1ccc(/C=C/c2ccc3n2[B-](F)(F)[N+]2=C(c4cccs4)C=CC2=C3)cc1)NCCNCC(O)COc1cccc2[nH]ccc12 (racemic)
Kd [1]: 46.8 nM | Kd [2]: 331 nM | Kd [3]: 302 nM | Kd [4]: 30.2 nM | Kd [5]: 178 nM | Activity [11]: 49.4% | Kd [6]: 871 nM | Kd [7]: < 1000 nM

O=C(CCCCCNC(=O)COc1ccc(/C=C/c2ccc3n2[B-](F)(F)[N+]2=C(c4cccs4)C=CC2=C3)cc1)NCCOCCOCCNCC(O)COc1cccc2[nH]ccc12 (racemic)
Kd [1]: 11 nM | Kd [2]: 380 nM | Kd [3]: 38 nM | Kd [4]: 7.24 nM | Kd [5]: 288 nM | Activity [11]: 53.2% | Kd [6]: 97.7 nM | Kd [7]: < 1000 nM
